Screens deposited in PubChem BioAssay by several laboratories.
A selection: hits, their analogues and other compounds. The true share with any hit is near 2.6%.
SENP7 block = SENP7 protease inhibition; Q9BQF6; recombinant SENP7, Z-RLRGG-aminoluciferin luminescence, 40 min; inhibition, % at 5 µM; actives 1.5% (n = 330,000);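 active = inhibition above about 50% at the single test dose, limit read from the data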;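 note: plate controls were DMSO with enzyme for no effect and no enzyme buffer wells for full effect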
Target sequence (Q9BQF6 706-1050 limits assumed): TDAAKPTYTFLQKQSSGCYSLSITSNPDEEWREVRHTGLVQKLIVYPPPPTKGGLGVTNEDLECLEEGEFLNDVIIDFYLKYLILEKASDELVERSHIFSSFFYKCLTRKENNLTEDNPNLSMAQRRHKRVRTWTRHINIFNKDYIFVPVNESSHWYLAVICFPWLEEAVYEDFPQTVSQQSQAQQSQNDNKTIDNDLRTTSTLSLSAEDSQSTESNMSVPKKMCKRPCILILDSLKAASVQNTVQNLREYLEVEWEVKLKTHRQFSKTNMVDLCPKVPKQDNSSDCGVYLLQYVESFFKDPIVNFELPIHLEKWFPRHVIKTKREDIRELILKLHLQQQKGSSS
SENP6 block = SENP6 protease inhibition; inhibition, % at 10 µM; actives 1.8% (n = 330,000); AID 2599; Recombinant SENP6 catalytic domain, aminoluciferin luminescence; Q9GZR1;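 active = inhibition above about 50% at the single tested dose, limit read from the data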;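 note: plate controls were DMSO wells with enzyme for no effect and DMSO wells lacking enzyme for full effect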
SENP1 inh = blocks the human SENP1 SUMO protease catalytic domain; recombinant SENP1 catalytic domain, CyPet-SUMO1-YPet FRET cleavage; inhibition, % at 10 µM; AID 624204; actives 0.21% (n = 360,000);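 active = inhibition at least 30% at 10 µM, raw YFP signal under a set limit, fluorescence ratio 0.5 to 1.5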;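 note: 0% = enzyme with DMSO and 100% = no enzyme wells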
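Test system: hSENP1 catalytic domain, recombinant; Amount: 20 pM final SENP1 enzyme; Medium: Tris pH 8 buffer plus EDTA, NaCl, BME, BSA, NP40, catalase; Schedule: 50 min enzyme reaction, room temperature, light-protected; Technique: FRET fluorescence in CFP and YFP emission channels; Controls: no-enzyme wells low, DMSO-plus-enzyme wells high control.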
SENP8 block-1 = blocks human SENP8 cleavage of Nedd8 substrate; Q96LD8; actives 0.64% (n = 360,000); recombinant SENP8, Nedd8 substrate fluorescence; inhibition, % at 20 µM; in the data active = inhibition mostly above about 40%, no sharp cut-off; inactive = mostly below about 27%
SENP8 block-2 = SENP8 protease inhibition; Q96LD8; purified SENP8, Z-RLRGG-aminoluciferin cleavage, luminescence; inhibition, % at 10 µM; actives 1.2% (n = 330,000); in the data active = inhibition above about 50%
Platelet DG rel = platelet dense granule release activity. human platelet-rich plasma, SFLLRN dense granule ATP release, luminescence. inhibition, %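 (compounds screened at 7.5 µM in platelet-rich plasma)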. actives 0.22% (n = 300,000);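 active = mean replicate score, as percent of positive control, at or above 50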
SENP8 inh conf = SENP8 (human) inhibition, single concentration confirmation. shares compounds with SENP8 block-1. purified SENP8, Nedd8-AMC/pro-Nedd8 cleavage fluorescence, 30 min. inhibition, % at 25 µM. actives 15% (n = 1,400). AID 624319; in the data active = inhibition mostly above about 39%, no sharp cut-off; inactive = mostly below about 34%
The depositor's hits bear a star; . = not tested or not shown.

SMILES | SENP7 block | SENP6 block | SENP1 inh | SENP8 block-1 | SENP8 block-2 | Platelet DG rel | SENP8 inh conf
CC1CCN(C(=O)c2ccc3c(c2)C(=O)c2ccccc2-3)CC1 | . | . | 1.5 | 16.3 | . | . | .
O=[N+]([O-])c1cc([N+](=O)[O-])c2n[nH]c(-c3ccccc3)c2c1 | 4.9 | -10.8 | 5.5 | 35.1* | 6.2 | 1.1 | 7.7
CC(C)(C)c1ccc(C(=O)N2CCOC23CCCCC3)cc1 | . | . | -1.4 | 4.9 | . | . | .
Cc1ccc(S(=O)(=O)Nc2ccccc2OC(C(=O)OC(C)(C)C)C(=O)OC(C)(C)C)cc1 | . | . | -0.1 | 24.6 | . | . | .
CCN(c1ccc(C(=O)CSc2nnc(C3CC3)n2C2CC2)cc1)S(C)(=O)=O | 3.1 | 7.7 | 2.5 | 1.4 | 0.0 | . | .
CN(C)c1cccc2c1c(NC(=O)c1ccc(F)cc1)nn2C | 7.7 | -0.2 | -1.4 | 55.4* | 8.3 | -12.6 | 14.6
O=C(Nc1ccc2c(c1)Cc1cc([N+](=O)[O-])ccc1-2)C(F)(F)F | . | . | -5.6 | 0.5 | . | . | .
O=c1ccc(NS(=O)(=O)c2ccccc2Cl)cn1Cc1ccc(Cl)c(Cl)c1 | 9.7 | 21.3 | -13.0 | 39.0* | 10.1 | -5.5 | -6.6
CCCOc1ncnc2c1[nH]c1ccccc12 | 5.4 | -4.0 | -14.4 | -104.8 | 0.4 | -2.2 | .
Nc1scc2c(C(=O)O)nn(-c3ccccc3)c(=O)c12 | 5.5 | -17.5 | -2.5 | 40.2* | 11.6 | . | 20.4
Cc1[nH][nH]c(=O)c1C(c1c(C)[nH][nH]c1=O)c1cn(Cc2ccc(Cl)c(Cl)c2)c2ccccc12 | . | . | -4.3 | 72.8* | . | -11.3 | 68.3*
CCCCn1c(O)c(/C=C2\C=NN=C2c2ccccc2)sc1=S | -10.5 | -2.3 | -9.4 | 19.0 | -7.3 | -1.3 | .
Cc1cnc(C(=O)Nc2c(-c3ccccc3)[nH][nH]c2=O)cn1 | . | . | 5.5 | 41.4* | . | . | 45.2*
Cc1cc(=O)[nH]c(N/N=C/C(C)c2ccccc2)n1 (centres undefined) | 4.1 | -15.6 | 0.9 | 46.7* | 0.2 | 0.1 | -0.1
CC1CCC(NC(=O)Cn2cnc3sccc3c2=O)CC1 (centres undefined) | 1.4 | 7.3 | -24.3 | -5.7 | 1.3 | . | .
COc1cc(NC(=S)N2CCCCC2C)cc(OC)c1OC (centres undefined) | 0.2 | -3.4 | -0.5 | 1.4 | 0.5 | 11.1 | .
CC(=O)Nc1ccc(S(=O)(=O)Nc2nccc(C)n2)cc1 | -9.9 | -1.3 | -1.7 | 4.6 | -1.3 | -1.6 | .
Cc1nc2cc(C)c(C)cc2s1 | 2.0 | -23.3 | 0.6 | -1.0 | -11.6 | -0.6 | .
O=C(NCc1ccc2c(c1)OCO2)C(c1ccco1)N(C(=O)c1csnn1)c1ccccc1 (centres undefined) | -1.8 | -5.3 | 1.3 | 40.6* | 8.0 | 7.4 | 1.2
CC1CCC/C(=C\Nc2ccc(C(=O)O)c(O)c2)C1=O (centres undefined) | -11.8 | 48.3 | -8.4 | -10.8 | 27.7 | 12.8 | .
CC(=O)c1ccc(NC(=O)c2ccc3snnc3c2)cc1 | 2.7 | -4.8 | -0.8 | 4.9 | 0.5 | -1.8 | .
CC(C)C(=O)N1CCN(c2ccccc2NC(=O)c2ccc(Br)o2)CC1 | 0.1 | 9.0 | -3.9 | 3.0 | 9.5 | . | .
CCCCCCN1C=CC=C/C1=C\C=C(C#N)C#N | -9.2 | -7.5 | -13.4 | 42.6* | -5.2 | -0.4 | 29.0
O=c1c2ccccc2ncn1Cc1ccc(Cl)c(Cl)c1 | 3.9 | -4.2 | -0.8 | 6.1 | -0.2 | -4.5 | .
Cc1ccc(C)c(S(=O)(=O)N2CCN(C(=O)CN3C(=O)C4CC=CCC4C3=O)CC2)c1 (centres undefined) | -0.6 | -12.8 | 1.1 | -13.5 | 1.5 | . | .
CCOc1ccc(-c2csc(NC(=O)c3ccco3)n2)cc1 | 32.5 | 45.5 | -4.6 | -34.5 | 20.0 | 3.6 | .
Cc1nc(N2CCOCC2)nc(Oc2ccccc2F)c1[N+](=O)[O-] | 5.2 | 17.7 | -1.0 | 41.4* | 5.4 | 0.9 | 17.1
CCC(=O)NC(c1cccs1)c1cc([N+](=O)[O-])c2cccnc2c1OC (centres undefined) | . | . | 10.2 | 95.9* | . | . | 34.0
CCOC(=O)Cn1c(C)nc2c(C(=O)OCC)sc(C)c2c1=O | 1.8 | -22.1 | 2.1 | -241.4 | 2.4 | -8.4 | .
